{"source": "ChEMBL document CHEMBL3864121", "about": "“Development of ebsulfur analogues as potent antibacterials against methicillin-resistant Staphylococcus aureus” (Bioorg Med Chem, 2016)", "data": [{"system": "Staphylococcus aureus", "experiment": "Antibacterial activity against methicillin-resistant Staphylococcus aureus S17 measured after overnight incubation by broth double-dilution method", "type": "functional", "details": "not given", "in_short": "(§1)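 MIC by broth double-dilution in liquid Mueller-Hinton medium. Values are reported in µg/mL.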", "units": {"MIC": "µg/mL"}, "values": [{"smiles": "O=c1c2ccccc2sn1CCCc1ccccc1", "MIC": 2}]}, {"system": "Staphylococcus aureus", "experiment": "Antibacterial activity against methicillin-resistant Staphylococcus aureus NRS77 measured after overnight incubation by broth double-dilution method", "type": "functional", "details": "not given", "in_short": "as §1", "units": {"MIC": "µg/mL"}, "values": [{"smiles": "O=c1c2ccccc2sn1CCCc1ccccc1", "MIC": 2}]}, {"system": "Staphylococcus aureus", "experiment": "Antibacterial activity against methicillin-resistant Staphylococcus aureus C16 measured after overnight incubation by broth double-dilution method", "type": "functional", "details": "not given", "in_short": "as §1", "units": {"MIC": "µg/mL"}, "values": [{"smiles": "O=c1c2ccccc2sn1CCCc1ccccc1", "MIC": 3.9}]}, {"system": "Staphylococcus aureus", "experiment": "Antibacterial activity against methicillin-resistant Staphylococcus aureus C2 measured after overnight incubation by broth double-dilution method", "type": "functional", "details": "not given", "in_short": "as §1", "units": {"MIC": "µg/mL"}, "values": [{"smiles": "O=c1c2ccccc2sn1CCCc1ccccc1", "MIC": 2}]}, {"system": "Staphylococcus aureus", "experiment": "Antibacterial activity against methicillin-resistant Staphylococcus aureus G6 measured after overnight incubation by broth double-dilution method", "type": "functional", "details": "not given", "in_short": "as §1", "units": {"MIC": "µg/mL"}, "values": [{"smiles": "O=c1c2ccccc2sn1CCCc1ccccc1", "MIC": 2}]}, {"system": "Enterococcus", "experiment": "Antibacterial activity against Vancomycin-resistant Enterococcus measured after overnight incubation by broth double-dilution method", "type": "functional", "details": "not given", "in_short": "as §1", "units": {"MIC": "µg/mL"}, "values": [{"smiles": "O=c1c2ccccc2sn1CCCc1ccccc1", "MIC": 0.5}]}, {"system": "Mycolicibacterium smegmatis", "experiment": "Antibacterial activity against Mycobacterium smegmatis MC2-155 measured after overnight incubation by broth double-dilution method", "type": "functional", "details": "str. MC2 155", "in_short": "as §1", "units": {"MIC": "µg/mL"}, "values": [{"smiles": "O=c1c2ccccc2sn1CCCc1ccccc1", "MIC": 3.9}]}, {"system": "Staphylococcus aureus", "experiment": "Antibacterial activity against methicillin-sensitive Staphylococcus aureus ATCC 6538 measured after overnight incubation by broth double-dilution method", "type": "functional", "details": "not given", "in_short": "as §1", "units": {"MIC": "µg/mL"}, "values": [{"smiles": "O=c1c2ccccc2sn1CCCc1ccccc1", "MIC": 3.9}]}, {"system": "Staphylococcus aureus", "experiment": "Antibacterial activity against methicillin-resistant Staphylococcus aureus G1 measured after overnight incubation by broth double-dilution method", "type": "functional", "details": "not given", "in_short": "as §1", "units": {"MIC": "µg/mL"}, "values": [{"smiles": "O=c1c2ccccc2sn1CCCc1ccccc1", "MIC": 0.5}]}, {"system": "Staphylococcus aureus", "experiment": "Antibacterial activity against methicillin-resistant Staphylococcus aureus G12 measured after overnight incubation by broth double-dilution method", "type": "functional", "details": "not given", "in_short": "as §1", "units": {"MIC": "µg/mL"}, "values": [{"smiles": "O=c1c2ccccc2sn1CCCc1ccccc1", "MIC": 2}]}, {"system": "Staphylococcus aureus", "experiment": "Antibacterial activity against methicillin-resistant Staphylococcus aureus USA300 measured after overnight incubation by broth double-dilution method", "type": "functional", "details": "not given", "in_short": "as §1", "units": {"MIC": "µg/mL"}, "values": [{"smiles": "O=c1c2ccccc2sn1CCCc1ccccc1", "MIC": 2}]}, {"system": "Staphylococcus aureus", "experiment": "Antibacterial activity against methicillin-resistant Staphylococcus aureus BRS3 measured after overnight incubation by broth double-dilution method", "type": "functional", "details": "not given", "in_short": "as §1", "units": {"MIC": "µg/mL"}, "values": [{"smiles": "O=c1c2ccccc2sn1CCCc1ccccc1", "MIC": 3.9}]}, {"system": "Staphylococcus aureus", "experiment": "Antibacterial activity against methicillin-resistant Staphylococcus aureus C1 measured after overnight incubation by broth double-dilution method", "type": "functional", "details": "not given", "in_short": "as §1", "units": {"MIC": "µg/mL"}, "values": [{"smiles": "O=c1c2ccccc2sn1CCCc1ccccc1", "MIC": 2}]}, {"system": "Staphylococcus aureus", "experiment": "Antibacterial activity against methicillin-sensitive Staphylococcus aureus ATCC 25923 measured after overnight incubation by broth double-dilution method", "type": "functional", "details": "not given", "in_short": "as §1", "units": {"MIC": "µg/mL"}, "values": [{"smiles": "O=c1c2ccccc2sn1CCCc1ccccc1", "MIC": 2}]}, {"system": "Staphylococcus aureus", "experiment": "Antibacterial activity against methicillin-resistant Staphylococcus aureus S22 measured after overnight incubation by broth double-dilution method", "type": "functional", "details": "not given", "in_short": "as §1", "units": {"MIC": "µg/mL"}, "values": [{"smiles": "O=c1c2ccccc2sn1CCCc1ccccc1", "MIC": 3.9}]}, {"system": "Staphylococcus epidermidis", "experiment": "Antibacterial activity against Staphylococcus epidermidis ATCC 35984 measured after overnight incubation by broth double-dilution method", "type": "functional", "details": "RP62A", "in_short": "(§2)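 MIC by broth double-dilution in Mueller-Hinton medium. Re-testing at the time-kill inoculum used 1×10^6 CFU/mL.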", "units": {"MIC": "µg/mL"}, "values": [{"smiles": "O=c1c2ccccc2sn1CCCc1ccccc1", "MIC": 2}]}, {"system": "Enterococcus faecalis", "experiment": "Antibacterial activity against Enterococcus faecalis ATCC 29212 measured after overnight incubation by broth double-dilution method", "type": "functional", "details": "not given", "in_short": "as §2", "units": {"MIC": "µg/mL"}, "values": [{"smiles": "O=c1c2ccccc2sn1CCCc1ccccc1", "MIC": 15.6}]}, {"system": "Staphylococcus aureus", "experiment": "Antibacterial activity against methicillin-resistant Staphylococcus aureus C19 measured after overnight incubation by broth double-dilution method", "type": "functional", "details": "not given", "in_short": "as §1", "units": {"MIC": "µg/mL"}, "values": [{"smiles": "O=c1c2ccccc2sn1CCCc1ccccc1", "MIC": 2}]}, {"system": "Staphylococcus aureus", "experiment": "Antibacterial activity against methicillin-resistant Staphylococcus aureus USA600 measured after overnight incubation by broth double-dilution method", "type": "functional", "details": "not given", "in_short": "as §1", "units": {"MIC": "µg/mL"}, "values": [{"smiles": "O=c1c2ccccc2sn1CCCc1ccccc1", "MIC": 3.9}]}, {"system": "Staphylococcus aureus", "experiment": "Antibacterial activity against methicillin-resistant Staphylococcus aureus C7 measured after overnight incubation by broth double-dilution method", "type": "functional", "details": "not given", "in_short": "as §1", "units": {"MIC": "µg/mL"}, "values": [{"smiles": "O=c1c2ccccc2sn1CCCc1ccccc1", "MIC": 2}]}, {"system": "Staphylococcus aureus", "experiment": "Antibacterial activity against methicillin-resistant Staphylococcus aureus NRS51 measured after overnight incubation by broth double-dilution method", "type": "functional", "details": "not given", "in_short": "as §1", "units": {"MIC": "µg/mL"}, "values": [{"smiles": "O=c1c2ccccc2sn1CCCc1ccccc1", "MIC": 2}]}, {"system": "Staphylococcus aureus", "experiment": "Antibacterial activity against methicillin-resistant Staphylococcus aureus S24 measured after overnight incubation by broth double-dilution method", "type": "functional", "details": "not given", "in_short": "as §1", "units": {"MIC": "µg/mL"}, "values": [{"smiles": "O=c1c2ccccc2sn1CCCc1ccccc1", "MIC": 2}]}, {"system": "Listeria monocytogenes", "experiment": "Antibacterial activity against Listeria monocytogenes ATCC 19115 measured after overnight incubation by broth double-dilution method", "type": "functional", "details": "not given", "in_short": "as §2", "units": {"MIC": "µg/mL"}, "values": [{"smiles": "O=c1c2ccccc2sn1CCCc1ccccc1", "MIC": 2}]}, {"system": "Staphylococcus aureus", "experiment": "Antibacterial activity against methicillin-resistant Staphylococcus aureus USA100 measured after overnight incubation by broth double-dilution method", "type": "functional", "details": "not given", "in_short": "as §1", "units": {"MIC": "µg/mL"}, "values": [{"smiles": "O=c1c2ccccc2sn1CCCc1ccccc1", "MIC": 2}]}, {"system": "Staphylococcus aureus", "experiment": "Antibacterial activity against methicillin-sensitive Staphylococcus aureus ATCC 29213 measured after overnight incubation by broth double-dilution method", "type": "functional", "details": "not given", "in_short": "as §1", "units": {"MIC": "µg/mL"}, "values": [{"smiles": "O=c1c2ccccc2sn1CCCc1ccccc1", "MIC": 2}]}, {"system": "Staphylococcus aureus", "experiment": "Antibacterial activity against methicillin-resistant Staphylococcus aureus 1 measured after overnight incubation by broth double-dilution method", "type": "functional", "details": "not given", "in_short": "as §1", "units": {"MIC": "µg/mL"}, "values": [{"smiles": "O=c1c2ccccc2sn1CCCc1ccccc1", "MIC": 0.5}]}, {"system": "Staphylococcus aureus", "experiment": "Antibacterial activity against methicillin-resistant Staphylococcus aureus C14 measured after overnight incubation by broth double-dilution method", "type": "functional", "details": "not given", "in_short": "as §1", "units": {"MIC": "µg/mL"}, "values": [{"smiles": "O=c1c2ccccc2sn1CCCc1ccccc1", "MIC": 3.9}]}, {"system": "Staphylococcus aureus", "experiment": "Antibacterial activity against methicillin-resistant Staphylococcus aureus ATCC 33591 measured after overnight incubation by broth double-dilution method", "type": "functional", "details": "not given", "in_short": "as §1", "units": {"MIC": "µg/mL"}, "values": [{"smiles": "O=c1c2ccccc2sn1CCCc1ccccc1", "MIC": 1}]}, {"system": "Staphylococcus aureus", "experiment": "Antibacterial activity against methicillin-resistant Staphylococcus aureus G14 measured after overnight incubation by broth double-dilution method", "type": "functional", "details": "not given", "in_short": "as §1", "units": {"MIC": "µg/mL"}, "values": [{"smiles": "O=c1c2ccccc2sn1CCCc1ccccc1", "MIC": 2}]}, {"system": "Staphylococcus aureus", "experiment": "Antibacterial activity against methicillin-resistant Staphylococcus aureus USA200 measured after overnight incubation by broth double-dilution method", "type": "functional", "details": "not given", "in_short": "as §1", "units": {"MIC": "µg/mL"}, "values": [{"smiles": "O=c1c2ccccc2sn1CCCc1ccccc1", "MIC": 3.9}]}, {"system": "Staphylococcus aureus", "experiment": "Antibacterial activity against methicillin-resistant Staphylococcus aureus S14 measured after overnight incubation by broth double-dilution method", "type": "functional", "details": "not given", "in_short": "as §1", "units": {"MIC": "µg/mL"}, "values": [{"smiles": "O=c1c2ccccc2sn1CCCc1ccccc1", "MIC": "≤ 0.25"}]}, {"system": "Staphylococcus aureus", "experiment": "Antibacterial activity against methicillin-resistant Staphylococcus aureus 2 measured after overnight incubation by broth double-dilution method", "type": "functional", "details": "not given", "in_short": "as §1", "units": {"MIC": "µg/mL"}, "values": [{"smiles": "O=c1c2ccccc2sn1CCCc1ccccc1", "MIC": 2}]}, {"system": "Enterococcus faecium", "experiment": "Antibacterial activity against Enterococcus faecium BM4105-RF measured after overnight incubation by broth double-dilution method", "type": "functional", "details": "not given", "in_short": "as §1", "units": {"MIC": "µg/mL"}, "values": [{"smiles": "O=c1c2ccccc2sn1CCCc1ccccc1", "MIC": 15.6}]}, {"system": "Staphylococcus aureus", "experiment": "Antibacterial activity against methicillin-resistant Staphylococcus aureus NRS4 measured after overnight incubation by broth double-dilution method", "type": "functional", "details": "not given", "in_short": "as §1", "units": {"MIC": "µg/mL"}, "values": [{"smiles": "O=c1c2ccccc2sn1CCCc1ccccc1", "MIC": 2}]}, {"system": "Enterococcus faecalis", "experiment": "Antibacterial activity against Enterococcus faecalis ATCC 49533 measured after overnight incubation by broth double-dilution method", "type": "functional", "details": "not given", "in_short": "as §2", "units": {"MIC": "µg/mL"}, "values": [{"smiles": "O=c1c2ccccc2sn1CCCc1ccccc1", "MIC": "> 125"}]}]}
